According to paper PMC5800744 (ACS chemical neuroscience, 2015):
Values after ≈ are worked out from the molar mass of the structure shown.

Experiments:
[1] = Water solubility determination; format: physicochemical; settings: saturated solution in water
In short: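 A saturated solution of test compound in water was centrifuged. The supernatant was quantified by UPLC with UV detection at 245 nm against calibration curves from known concentrations. The relative value compares the solubilities of the two compounds measured this way.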

[2] = test system: red blood cells (horse whole blood); assay: Hemolysis of red blood cells; format: cell-based; settings: up to concentrations of 160 μM; 37 °C, 1 h
In short: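 Horse whole-blood RBCs were pelleted at 7 000g and washed three times in 0.1 M PBS. Test compound, from DMSO stock, was incubated with RBCs in PBS at final 5–160 μM for 1 h at 37 °C, in duplicate. Controls were Triton X-100 (positive) and DMSO/PBS (negative). Samples were spun at 13 000g, supernatant absorbance was read at 541 nm, and IC50 was calculated from the plotted data.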

HepG2 cells = assay: XTT cytotoxicity assay; format: cell-based
In short: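 XTT viability in HepG2 cells, run in triplicate, with IC50 obtained by curve fitting.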

[3] = PK and brain distribution after single iv dose; format: in vivo, mice (male C57Bl/6J); settings: male mice
MMP-9 = settings: cited from earlier work
[4] = test system: cortical lesion after controlled cortical impact; settings: TBI mice; routes of administration and dose regimens different; cited from earlier work
[5] = 2 after single iv dose of 2 (6.3 mg/kg), plasma
[6] = 2 in brain after single iv dose of 2 (6.3 mg/kg)
[7] = 2 in brain after single iv dose of 3 (7.8 mg/kg)
[8] = 2 in plasma after single iv dose of 2 (6.3 mg/kg)
[9] = 2 in plasma after single iv dose of 3 (7.8 mg/kg)

Compound: O=S(=O)(CC1CS1)c1ccc(Oc2ccc(O)cc2)cc1 (centres unmarked) [Compound 2, p-hydroxy SB-3CT]
- aqueous solubility [1]: 22.2 µg/mL (≈ 68.9 µM)
- hemolysis of red blood cells [2]: not observed
- IC50 (HepG2 cells): 114 ± 1 µM
- brainAUC/plasmaAUC ([3]; 2 after single iv dose of 2 (6.3 mg/kg)): 1.2
- CL [3, 5]: 105 mL/min/kg
- Vd [3, 5]: 0.850 L/kg
- brainAUC/plasmaAUC ([3]; 2 after single iv dose of 3 (7.8 mg/kg)): 0.53
- AUC0-last [3, 6]: 232 pmol·min/mg
- AUC0-∞ [3, 6]: 235 pmol·min/mg
- t1/2α [3, 6]: 3.0 min
- t1/2β [3, 6]: 49 min
- AUC0-last [3, 7]: 26 pmol·min/mg
- AUC0-∞ [3, 7]: 27 pmol·min/mg
- t1/2α [3, 7]: 3.1 min
- t1/2β [3, 7]: 8.3 min
- AUC0-last [3, 8]: 189 µM·min
- AUC0-∞ [3, 8]: 195 µM·min
- t1/2α [3, 8]: 3.4 min
- t1/2β [3, 8]: 45 min
- AUC0-last [3, 9]: 49 µM·min
- AUC0-∞ [3, 9]: 49 µM·min
- t1/2α [3, 9]: 3.0 min
- t1/2β [3, 9]: 6.5 min
- Ki (MMP-9; MMP-9): 0.16 ± 0.08 µM

Compound: O=S(=O)(CC1CS1)c1ccc(Oc2ccccc2)cc1 (centres unmarked) [SB-3CT]
- reduction in brain damage [4]: 14%

Compound: TIMP-1: tissue inhibitor of matrix metalloproteinase-1
- residence time (MMP-9; time the inhibitor remains complexed with the target): 7.9 min
